Paper PMC6247954 (Cell, 2018)

What was measured:
[1] = tested on: YB5 cells (silenced CMV-GFP); test: GFP reactivation in YB5 measured by flow cytometry; format: cell-based, human; settings: for GFP reactivation by GSK-3 inhibitors: YB5, multiple doses, single exposure for four days
YB5 cells [2] = test: Time-course RNA-seq in YB5; format: cell-based, human; settings: after excluding genes downregulated at 2hr/4hr
YB5 cells [3] = test: qPCR of hypermethylated silenced genes in YB5; format: cell-based, human; settings: for reactivation of SYNE1 and MGMT: YB5, 24hr treatment, qPCR
CDK9/CyclinT1 = CDK9/CyclinT1 (Homo sapiens, UniProt P50750); test: Isotope kinase activity assay with recombinant CDK9/CyclinT1 and BRG1; format: biochemical; settings: 1μM inhibitor, 32γ-ATP
In short: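 Recombinant active full-length CDK9/Cyclin T1 (1.2 μg) pre-incubated 15 min with or without 1μM test compound. Purified BRG1 (0.8 μg) then added, 1 hr at 30 °C in KAS buffer containing 5μCi/μl 32γ-ATP. Reaction stopped by heating at 65 °C for 5 min.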

substrates of CDK4/6 = test: Western Blot of CDK substrates after MC180295 treatment; format: cell-based; settings: 2hrs treatment
GSK-3α = GSK-3α (Homo sapiens, UniProt P49840); test: Kinome screening of 250 kinases at 1μM; format: biochemical
In short: (§1)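 Kinase assays were run by a contract lab on a microfluidic mobility-shift platform. Each target kinase was incubated with fluorescently labelled substrate and test compound in a standardized reaction mixture.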

panel of 250 kinases = test: Kinome screening of 250 kinases at 1μM; format: biochemical, human
In short: as §1

human T lymphocytes = test: Humanized PBMC NSG mice; format: in vivo; settings: 10 mg/kg or 20 mg/kg for 14 days
HL60 cell line = test: HL60 differentiation; format: cell-based, human; settings: single dose exposure for four days
In short: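 HL60 cells received one dose 24 h after seeding, drug-free medium on day 3, and analysis on day 4. Cells were washed and stained with PI plus FITC-CD11b or isotype IgG, then read on a Guava flow cytometer. Positive controls were 1μM ATRA and 1.25% DMSO.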

SW48-luc cells = test: i.p. SW48-luc model in NSG mice; format: in vivo
In short: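 SW48 cells transfected with ffluc2-eGFP, GFP-positive cells sorted one week later and expanded. Cells injected i.p. into male and female age- and gender-matched NSG mice. Once tumour burden was seen by bioluminescence, mice randomised to 5–20mg/kg test compound or solvent i.p. every other day (3 vehicle, 5 treated). Imaged 5 min after i.p. D-luciferin. Endpoint: natural death or ascites; survival by log-rank (Mantel-Cox).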

[4] = tested on: cancer cell lines vs normal lung fibroblast (IMR90); test: Anti-proliferation assay; format: cell-based, human; settings: four days after one-time exposure; 5μM HH1 or 0.1μM MC180295
In short: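 Cells seeded in 96-well plates at 40% confluency. Medium refreshed next day, test compound added directly, then cultured two more days at 37°C. Drug-free medium on day four. Cells trypsinised on day 5, mixed 1:1 with trypan blue and counted on an automated counter. Each sample counted at least three times and averaged; triplicate wells per condition.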

SW48 = test: s.c. SW48 xenograft model in NSG mice; format: in vivo
In short: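 2×10^6 SW48 cells injected s.c. into the flank of randomly assigned, gender-matched 8–10-week-old NSG mice. Once tumours were palpable, 20mg/kg test compound or vehicle given i.p. every other day, for 10 weeks. Tumour size measured by caliper (mean+SEM, Student's t-test); survival recorded in days.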

YB5 and HCT116 = test: Soft agar colony formation assay; format: cell-based, human; settings: single dose pre-exposure for four days
In short: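 Cells were pretreated with a range of test compound concentrations, kept in drug for two more days, and switched to drug-free medium the day before seeding (four days total). 1000 cells were plated in Noble agar with 2x medium (20% FBS, 2% penicillin/streptomycin). Plates were grown two weeks at 37°C, then stained with 0.005% crystal violet in 10% EtOH.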

GSK-3β = GSK-3β (Homo sapiens, UniProt P49841); test: Kinome screening of 250 kinases at 1μM; format: biochemical
In short: as §1

YB5 = test: Cell cycle analysis by propidium iodide staining; format: cell-based, human; settings: four days after single exposure
In short: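 YB5 cells received a single drug dose 24 h after seeding, with drug-free medium replaced three days later. They were analysed four days after treatment by propidium iodide staining and FACSCalibur flow cytometry. Sub-G1 fraction was taken as the apoptotic proportion. N=3.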

[5] = tested on: GFP and GLDC expression in tumors; test: Pharmacodynamics study in NSG mice; format: in vivo; settings: two-week every other day treatment, qPCR
In short: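 Six gender-matched 8–10-week-old NSG mice randomised to vehicle or drug. 2×10^6 cells injected into the flank. 20mg/kg test compound given i.p. every other day for two weeks, starting when tumours were palpable 9 days after engraftment. Tumours homogenised, total mRNA extracted, expression measured by qPCR; N=3, mean+SEM, Student's t-test.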

[6] = tested on: pSer2 of RNAPII CTD (CDK9 target); test: Western Blot of CDK substrates after MC180295 treatment; format: cell-based; settings: 2hrs treatment
CDK1/2 substrates = test: as above; format: cell-based; settings: 2hrs treatment
ID8 = test: ID8-VEGF-Defensin syngeneic ovarian cancer mouse model; format: in vivo
In short: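 Female C57BL/6NHsd mice aged 7–8 weeks were injected i.p. with 2.5×10^5 ID8-VEGF-Defensin mouse ovarian cancer cells. From day 3, test compound (1 or 10 mg/kg) or vehicle (5% DMSO in PBS) was given i.p. every 3 days for the whole experiment. Groups were randomly assigned.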

CDK9 = settings: read-out: IC50 for CDK9; ref Asghar et al., 2015; cited from earlier work
CDK4 = settings: read-out: IC50 for CDK4; ref Asghar et al., 2015; cited from earlier work
CDK1 = settings: read-out: IC50 for CDK1; ref Asghar et al., 2015; cited from earlier work

Chain of CDK9/CyclinT1 (P50750 whole entry): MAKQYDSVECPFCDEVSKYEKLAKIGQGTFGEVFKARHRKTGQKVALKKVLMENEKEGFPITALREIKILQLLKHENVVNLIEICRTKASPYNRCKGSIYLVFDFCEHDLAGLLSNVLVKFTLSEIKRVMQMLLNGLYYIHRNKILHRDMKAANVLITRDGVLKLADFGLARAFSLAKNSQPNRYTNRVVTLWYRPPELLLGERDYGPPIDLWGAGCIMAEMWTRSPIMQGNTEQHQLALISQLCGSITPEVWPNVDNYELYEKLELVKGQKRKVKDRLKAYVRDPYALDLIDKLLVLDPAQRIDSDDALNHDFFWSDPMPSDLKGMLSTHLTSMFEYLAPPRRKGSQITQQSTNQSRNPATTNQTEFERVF
Chain of CDK9/CyclinT1 (O60563 whole entry partner): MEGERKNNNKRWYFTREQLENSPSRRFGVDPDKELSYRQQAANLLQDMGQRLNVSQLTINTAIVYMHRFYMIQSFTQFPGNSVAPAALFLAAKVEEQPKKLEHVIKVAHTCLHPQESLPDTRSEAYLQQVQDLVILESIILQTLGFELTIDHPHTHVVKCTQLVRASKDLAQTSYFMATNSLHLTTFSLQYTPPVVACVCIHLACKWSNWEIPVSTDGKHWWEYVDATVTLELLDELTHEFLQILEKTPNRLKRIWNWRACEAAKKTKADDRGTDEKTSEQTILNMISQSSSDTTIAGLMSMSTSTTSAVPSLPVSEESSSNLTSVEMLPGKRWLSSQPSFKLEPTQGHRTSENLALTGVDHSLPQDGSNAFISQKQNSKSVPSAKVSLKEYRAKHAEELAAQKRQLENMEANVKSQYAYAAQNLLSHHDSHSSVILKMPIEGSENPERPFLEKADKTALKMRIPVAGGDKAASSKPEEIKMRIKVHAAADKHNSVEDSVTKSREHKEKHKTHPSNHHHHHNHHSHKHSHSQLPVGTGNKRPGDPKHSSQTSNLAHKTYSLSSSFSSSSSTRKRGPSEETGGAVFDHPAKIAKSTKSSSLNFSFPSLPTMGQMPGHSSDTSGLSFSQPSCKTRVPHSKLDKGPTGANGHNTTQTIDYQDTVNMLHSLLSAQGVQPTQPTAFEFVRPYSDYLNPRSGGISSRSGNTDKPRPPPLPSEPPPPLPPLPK
Chain of GSK-3α (P49840 whole entry): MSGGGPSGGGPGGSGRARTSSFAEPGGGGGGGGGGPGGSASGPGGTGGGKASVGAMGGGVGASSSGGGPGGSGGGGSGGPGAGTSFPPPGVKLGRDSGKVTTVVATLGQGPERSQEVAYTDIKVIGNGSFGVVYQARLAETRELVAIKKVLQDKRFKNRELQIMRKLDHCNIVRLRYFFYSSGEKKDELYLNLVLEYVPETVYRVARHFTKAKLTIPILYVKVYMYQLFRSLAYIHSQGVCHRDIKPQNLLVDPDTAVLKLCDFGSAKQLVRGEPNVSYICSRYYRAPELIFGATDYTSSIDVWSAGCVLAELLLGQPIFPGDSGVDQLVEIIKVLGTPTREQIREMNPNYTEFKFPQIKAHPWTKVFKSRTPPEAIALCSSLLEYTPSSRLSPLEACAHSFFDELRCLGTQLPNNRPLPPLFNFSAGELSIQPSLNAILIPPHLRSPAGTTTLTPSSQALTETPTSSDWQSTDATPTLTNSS
Chain of GSK-3β (P49841 whole entry): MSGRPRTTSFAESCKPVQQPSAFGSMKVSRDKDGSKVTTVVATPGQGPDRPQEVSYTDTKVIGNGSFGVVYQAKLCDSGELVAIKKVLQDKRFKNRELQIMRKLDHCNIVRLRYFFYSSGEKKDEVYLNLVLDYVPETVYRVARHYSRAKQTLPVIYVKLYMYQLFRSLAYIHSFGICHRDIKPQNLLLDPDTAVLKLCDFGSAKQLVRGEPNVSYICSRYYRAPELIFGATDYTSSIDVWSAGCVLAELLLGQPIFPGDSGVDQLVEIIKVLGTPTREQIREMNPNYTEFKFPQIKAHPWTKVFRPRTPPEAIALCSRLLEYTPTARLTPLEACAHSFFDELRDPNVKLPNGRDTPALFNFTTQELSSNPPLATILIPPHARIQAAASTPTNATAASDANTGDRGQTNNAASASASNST

Cc1c[nH]c(-c2cnc(NCCNc3ccc(C#N)cn3)nc2-c2ccc(Cl)cc2Cl)n1 [CHR99021]
GFP reactivation by GSK-3 inhibitors [1]: no GFP reactivation

Nc1ncn([C@H]2C[C@H](O)[C@@H](CO)O2)c(=O)n1 [DAC, decitabine]
silenced genes (RPKM < 0.31) up (YB5 cells [2]): 1238 genes
time to reactivation of hypermethylated genes (YB5 cells [3]; YB5, daily 100nM, for most genes): at least 24 hrs

[Cl-].[Li+] [LiCl]
GFP reactivation by GSK-3 inhibitors [1]: no GFP reactivation

Nc1nc(N[C@H]2CC3CCC2C3)sc1C(=O)c1ccccc1[N+](=O)[O-] (stereo partly drawn) [MC180295, (4-amino-2-(((2S)-bicyclo[2.2.1]heptan-2-yl)amino)thiazol-5-yl)(2-nitrophenyl)methanone]
phosphorylation of RNA-Pol-ll CTD, BRG1 and CDK9 by CDK9 (CDK9/CyclinT1): unphosphorylated after CDK9 inhibition
effect on substrates of CDK4/6 (substrates of CDK4/6): only affected at substantially higher doses
inhibition of GSK-3α (GSK-3α): inhibited
selectivity within the human kinome (panel of 250 kinases): highly selective against CDKs
killing of human T lymphocytes in vivo (human T lymphocytes): did not kill human T lymphocytes
ratio of CD4 and CD8 T cells in vivo (human T lymphocytes): did not affect the ratio of CD4 and CD8 T cells
induction of differentiation marker CD11b (HL60 cell line): significant induction
body weights (SW48-luc cells; every other day treatment): did not affect body weights
survival of the mice (SW48-luc cells; i.p. every other day, log-rank test): significantly extend survival
reduction of proliferation, cancer cells compared to IMR90 [4]: more effective in reducing proliferation of cancer cells
mouse survival (SW48; 20mg/kg i.p. qod): improved mouse survival
toxicity as measured by body weight (SW48; 20mg/kg qod): without causing overt toxicity
tumor growth (SW48; 20mg/kg qod): tumors grew slower
reduction of colony formation in soft agar (YB5 and HCT116): 30–80%
inhibition of GSK-3β (GSK-3β): inhibited
GFP+ cells ([1]; YB5, 500nM, four days after single dose): ~ 60%
concentration active for GFP reactivation ([1]; YB5, four days after single dose): 50 nM
cell cycle arrest (YB5): no cell cycle arrest
sub-G1 subpopulation (YB5): an increase in the sub-G1 subpopulation
reactivation of GFP and GLDC in tumors [5]: reactivated GFP and GLDC in a dose dependent manner
dephosphorylation of Ser2 (pSer2) [6]: dephosphorylated at nanomolar doses
effect on CDK1/2 substrates (CDK1/2 substrates): not affected at all

O=C(/C=C/N1C[C@H]2C[C@@H]1CN2c1ccccn1)c1ccccc1O [PFI-3]
effect on GFP activation by CDK9 inhibitors ([1]; YB5, 72hr daily pretreatment followed by 24hr co-treatment with HH1 or iCDK9): inhibited GFP activation by CDK9 inhibitors in a dose-dependent manner

CC(C)(C)c1cnc(CSc2cnc(NC(=O)C3CCNCC3)s2)o1 [SNS-032]
tumor growth (SW48; 20mg/kg qod): tumors grew slower
survival (ID8; 10mg/kg): extended survival
tumor burden (ascites fluid) (ID8; 10mg/kg): reduced tumor burden
activated dendritic cells (CD80/CD86+ and CD11c/MHCII+) in the tumor microenvironment (ID8; flow cytometry of ascites): increased populations of activated dendritic cells
immune cells (CD45+) and T cells (CD3+) in the tumor microenvironment (ID8; flow cytometry of ascites): increased populations of immune cells (CD45+) and T cells (CD3+)

CN1CC[C@H](c2c(O)cc(O)c3c(=O)cc(-c4ccccc4Cl)oc23)[C@H](O)C1 [flavopiridol]
phosphorylation of RNA-Pol-ll CTD, BRG1 and CDK9 by CDK9 (CDK9/CyclinT1): unphosphorylated after CDK9 inhibition
reactivation of SYNE1 and MGMT (YB5 cells [3]): led to gene reactivation

NC1CCC(Nc2cc(-c3cccc(NCc4cccc(F)c4)n3)c(Cl)cn2)CC1 (centres unmarked) [iCDK9]
reactivation of SYNE1 and MGMT (YB5 cells [3]): led to gene reactivation
